# Measured values taken from ChEMBL document CHEMBL2202989, “New adamantane phenylalkylamines with σ-receptor binding affinity and anticancer activity, associated with putative antagonism of neuropathic pain” (J Med Chem, 2012).
# Test system: BXPC-3
# Test: Growth inhibition of human BxPC3 cells after 48 hrs by SRB assay
# Assay type: functional
# Conditions: BXPC-3, 48 h
# Method in brief: (§1)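 Cells grown in RPMI 1640 with 5% heat-inactivated FCS, 2 mM L-glutamine and antibiotics, 37 °C, 5% CO2. Seeded at 3500–30000 cells/well and left 24 h before dosing. DMSO solutions added at 10-fold dilutions from 100 to 0.01 μM for 48 h. Cells TCA-fixed and SRB-stained, absorbance read at 540 nm; GI50 derived against the time-zero plate.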
SMILES,GI50 [µM],LC50 [µM],TGI [µM]
c1ccc(C(c2ccc(CN3CCCCC3)cc2)C23CC4CC(CC(C4)C2)C3)cc1 (stereo unspecified),15.8,0.0874,51.6
c1ccc(C(c2ccc(CCN3CCCCC3)cc2)C23CC4CC(CC(C4)C2)C3)cc1 (stereo unspecified),64.7,0.1,100

# Test system: MIA PaCa-2
# Test: Growth inhibition of human MIAPaCa2 cells after 48 hrs by SRB assay
# Assay type: functional
# Conditions: MIA PaCa-2, 48 h
# Method in brief: as §1
SMILES,GI50 [µM],TGI [µM]
c1ccc(C(c2ccc(CN3CCCCC3)cc2)C23CC4CC(CC(C4)C2)C3)cc1 (stereo unspecified),7.98,43.2
c1ccc(C(c2ccc(CCN3CCCCC3)cc2)C23CC4CC(CC(C4)C2)C3)cc1 (stereo unspecified),35.5,63.3

# Same assay, conditions: MIA PaCa-2, 48 h, read-out: LC50 (the source's name)
row,SMILES,CC50 [µM]
1,c1ccc(C(c2ccc(CN3CCCCC3)cc2)C23CC4CC(CC(C4)C2)C3)cc1 (stereo unspecified),0.0813
2,c1ccc(C(c2ccc(CCN3CCCCC3)cc2)C23CC4CC(CC(C4)C2)C3)cc1 (stereo unspecified),0.0911

# Test system: HL-60(TB)
# Test: Growth inhibition of human HL-60(TB) cells after 48 hrs by SRB assay
# Assay type: functional
# Conditions: HL-60, 48 h
# Method in brief: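 Cells kept in RPMI 1640 with 5% FCS at 37 °C, 5% CO2, and seeded 24 h before dosing. Compound given from DMSO at 10-fold dilutions, 100 to 0.01 μM, for 48 h. Cells fixed with TCA, stained with SRB, absorbance read at 540 nm. GI50 taken from a time-zero plate.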
SMILES,GI50 [µM],TGI [µM]
c1ccc(C(c2ccc(CN3CCCCC3)cc2)C23CC4CC(CC(C4)C2)C3)cc1 (stereo unspecified),0.00591,0.0729

# Same assay, conditions: HL-60, 48 h, read-out: LC50 (the source's name)
row,SMILES,CC50 [µM]
1,c1ccc(C(c2ccc(CN3CCCCC3)cc2)C23CC4CC(CC(C4)C2)C3)cc1 (stereo unspecified),0.1

# Test system: U-251
# Test: Growth inhibition of human U251 cells after 48 hrs by SRB assay
# Assay type: functional
# Conditions: U-251, 48 h
# Method in brief: as §1
SMILES,GI50 [µM],TGI [µM]
c1ccc(C(c2ccc(CN3CCCCC3)cc2)C23CC4CC(CC(C4)C2)C3)cc1 (stereo unspecified),8.6,40.2
c1ccc(C(c2ccc(CCN3CCCCC3)cc2)C23CC4CC(CC(C4)C2)C3)cc1 (stereo unspecified),24.8,55.8

# Same assay, conditions: U-251, 48 h, read-out: LC50 (the source's name)
row,SMILES,CC50 [µM]
1,c1ccc(C(c2ccc(CN3CCCCC3)cc2)C23CC4CC(CC(C4)C2)C3)cc1 (stereo unspecified),0.0758
2,c1ccc(C(c2ccc(CCN3CCCCC3)cc2)C23CC4CC(CC(C4)C2)C3)cc1 (stereo unspecified),0.0867

# Test system: NHDF
# Test: (§2) Growth inhibition of human NHDF cells after 48 hrs by SRB assay
# Assay type: cell-based
# Conditions: nhdf, 48 h
# Method in brief: as §1
SMILES,LC50 [µM],TGI [µM]
c1ccc(C(c2ccc(CN3CCCCC3)cc2)C23CC4CC(CC(C4)C2)C3)cc1 (stereo unspecified),81.19,52.5
c1ccc(C(c2ccc(CCN3CCCCC3)cc2)C23CC4CC(CC(C4)C2)C3)cc1 (stereo unspecified),99.34,59

# Test system: not listed separately
# Test: as §2
# Assay type: cell-based
# Conditions: NHDF cells
# Method in brief: as §1
row,SMILES,GI50 at 48 h [µM]
1,c1ccc(C(c2ccc(CN3CCCCC3)cc2)C23CC4CC(CC(C4)C2)C3)cc1 (stereo unspecified),23.7
2,c1ccc(C(c2ccc(CCN3CCCCC3)cc2)C23CC4CC(CC(C4)C2)C3)cc1 (stereo unspecified),18.6

# Test system: DU-145
# Test: Growth inhibition of human DU145 cells after 48 hrs by SRB assay
# Assay type: functional
# Conditions: DU-145, 48 h
# Method in brief: as §1
SMILES,GI50 [µM],TGI [µM]
c1ccc(C(c2ccc(CN3CCCCC3)cc2)C23CC4CC(CC(C4)C2)C3)cc1 (stereo unspecified),8.98,47.3

# Same assay, conditions: DU-145, 48 h, read-out: LC50 (the source's name)
row,SMILES,CC50 [µM]
1,c1ccc(C(c2ccc(CN3CCCCC3)cc2)C23CC4CC(CC(C4)C2)C3)cc1 (stereo unspecified),0.089

# Test system: HCT-15
# Test: Growth inhibition of human HCT15 cells after 48 hrs by SRB assay
# Assay type: functional
# Conditions: HCT-15, 48 h
# Method in brief: as §1
SMILES,GI50 [µM],TGI [µM]
c1ccc(C(c2ccc(CN3CCCCC3)cc2)C23CC4CC(CC(C4)C2)C3)cc1 (stereo unspecified),8.8,79
c1ccc(C(c2ccc(CCN3CCCCC3)cc2)C23CC4CC(CC(C4)C2)C3)cc1 (stereo unspecified),9.12,43.7

# Same assay, conditions: HCT-15, 48 h, read-out: LC50 (the source's name)
row,SMILES,CC50 [µM]
1,c1ccc(C(c2ccc(CN3CCCCC3)cc2)C23CC4CC(CC(C4)C2)C3)cc1 (stereo unspecified),0.1
2,c1ccc(C(c2ccc(CCN3CCCCC3)cc2)C23CC4CC(CC(C4)C2)C3)cc1 (stereo unspecified),0.082

# Test system: OVCAR-5
# Test: Growth inhibition of human OVCAR5 cells after 48 hrs by SRB assay
# Assay type: functional
# Conditions: OVCAR-5, 48 h
# Method in brief: as §1
SMILES,GI50 [µM],TGI [µM]
c1ccc(C(c2ccc(CN3CCCCC3)cc2)C23CC4CC(CC(C4)C2)C3)cc1 (stereo unspecified),31.1,60.8
c1ccc(C(c2ccc(CCN3CCCCC3)cc2)C23CC4CC(CC(C4)C2)C3)cc1 (stereo unspecified),37.3,67.8

# Same assay, conditions: OVCAR-5, 48 h, read-out: LC50 (the source's name)
row,SMILES,CC50 [µM]
1,c1ccc(C(c2ccc(CN3CCCCC3)cc2)C23CC4CC(CC(C4)C2)C3)cc1 (stereo unspecified),0.0915
2,c1ccc(C(c2ccc(CCN3CCCCC3)cc2)C23CC4CC(CC(C4)C2)C3)cc1 (stereo unspecified),0.0977

# Test system: HUVEC
# Test: (§3) Growth inhibition of human HUVEC cells after 48 hrs by SRB assay
# Assay type: cell-based
# Conditions: huvec, 48 h
# Method in brief: as §1
SMILES,LC50 [µM],TGI [µM]
c1ccc(C(c2ccc(CN3CCCCC3)cc2)C23CC4CC(CC(C4)C2)C3)cc1 (stereo unspecified),72.47,21.7
c1ccc(C(c2ccc(CCN3CCCCC3)cc2)C23CC4CC(CC(C4)C2)C3)cc1 (stereo unspecified),100,9.33

# Test system: not listed separately
# Test: as §3
# Assay type: cell-based
# Conditions: HUVEC cells
# Method in brief: as §1
row,SMILES,GI50 at 48 h [µM]
1,c1ccc(C(c2ccc(CN3CCCCC3)cc2)C23CC4CC(CC(C4)C2)C3)cc1 (stereo unspecified),5.11
2,c1ccc(C(c2ccc(CCN3CCCCC3)cc2)C23CC4CC(CC(C4)C2)C3)cc1 (stereo unspecified),5.31

# Test system: SK-HEP1
# Test: Growth inhibition of human SKHEP1 cells after 48 hrs by SRB assay
# Assay type: functional
# Conditions: SK-HEP1, 48 h
# Method in brief: as §1
SMILES,GI50 [µM],TGI [µM]
c1ccc(C(c2ccc(CN3CCCCC3)cc2)C23CC4CC(CC(C4)C2)C3)cc1 (stereo unspecified),7.46,38.4
c1ccc(C(c2ccc(CCN3CCCCC3)cc2)C23CC4CC(CC(C4)C2)C3)cc1 (stereo unspecified),8.61,58.2

# Same assay, conditions: SK-HEP1, 48 h, read-out: LC50 (the source's name)
row,SMILES,CC50 [µM]
1,c1ccc(C(c2ccc(CN3CCCCC3)cc2)C23CC4CC(CC(C4)C2)C3)cc1 (stereo unspecified),0.0822
2,c1ccc(C(c2ccc(CCN3CCCCC3)cc2)C23CC4CC(CC(C4)C2)C3)cc1 (stereo unspecified),0.1

# Test system: not listed separately
# Test: Growth inhibition of human MSC cells after 48 hrs by SRB assay
# Assay type: cell-based
# Conditions: not given
# Method in brief: as §1
row,SMILES,TGI [µM]
1,c1ccc(C(c2ccc(CN3CCCCC3)cc2)C23CC4CC(CC(C4)C2)C3)cc1 (stereo unspecified),20.1
2,c1ccc(C(c2ccc(CCN3CCCCC3)cc2)C23CC4CC(CC(C4)C2)C3)cc1 (stereo unspecified),18.3

# Test system: PC-3
# Test: Growth inhibition of human PC3 cells after 48 hrs by SRB assay
# Assay type: functional
# Conditions: PC-3, 48 h
# Method in brief: as §1
SMILES,GI50 [µM],TGI [µM]
c1ccc(C(c2ccc(CN3CCCCC3)cc2)C23CC4CC(CC(C4)C2)C3)cc1 (stereo unspecified),6.07,26.2
c1ccc(C(c2ccc(CCN3CCCCC3)cc2)C23CC4CC(CC(C4)C2)C3)cc1 (stereo unspecified),11.6,41.2

# Same assay, conditions: PC-3, 48 h, read-out: LC50 (the source's name)
row,SMILES,CC50 [µM]
1,c1ccc(C(c2ccc(CN3CCCCC3)cc2)C23CC4CC(CC(C4)C2)C3)cc1 (stereo unspecified),0.0813
2,c1ccc(C(c2ccc(CCN3CCCCC3)cc2)C23CC4CC(CC(C4)C2)C3)cc1 (stereo unspecified),0.092

# Test system: IGROV-1
# Test: Growth inhibition of human IGROV1 cells after 48 hrs by SRB assay
# Assay type: functional
# Conditions: IGROV-1, 48 h
# Method in brief: as §1
SMILES,GI50 [µM],TGI [µM]
c1ccc(C(c2ccc(CCN3CCCCC3)cc2)C23CC4CC(CC(C4)C2)C3)cc1 (stereo unspecified),17.7,43.7

# Same assay, conditions: IGROV-1, 48 h, read-out: LC50 (the source's name)
row,SMILES,CC50 [µM]
1,c1ccc(C(c2ccc(CCN3CCCCC3)cc2)C23CC4CC(CC(C4)C2)C3)cc1 (stereo unspecified),0.0687

# Test system: MCF7
# Test: Growth inhibition of human MCF7 cells after 48 hrs by SRB assay
# Assay type: functional
# Conditions: MCF7, 48 h
# Method in brief: as §1
SMILES,GI50 [µM],TGI [µM]
c1ccc(C(c2ccc(CN3CCCCC3)cc2)C23CC4CC(CC(C4)C2)C3)cc1 (stereo unspecified),8.89,43
c1ccc(C(c2ccc(CCN3CCCCC3)cc2)C23CC4CC(CC(C4)C2)C3)cc1 (stereo unspecified),6.93,42.4

# Same assay, conditions: MCF7, 48 h, read-out: LC50 (the source's name)
row,SMILES,CC50 [µM]
1,c1ccc(C(c2ccc(CN3CCCCC3)cc2)C23CC4CC(CC(C4)C2)C3)cc1 (stereo unspecified),0.0806
2,c1ccc(C(c2ccc(CCN3CCCCC3)cc2)C23CC4CC(CC(C4)C2)C3)cc1 (stereo unspecified),0.0985
